Experimental data pooled from the literature.
Each line is one published result; the experiments were not run side by side.
Target: Mitogen-activated protein kinase 15 (MAPK15, Homo sapiens, UniProt Q8TD08)
One construct used (Q8TD08 1-544): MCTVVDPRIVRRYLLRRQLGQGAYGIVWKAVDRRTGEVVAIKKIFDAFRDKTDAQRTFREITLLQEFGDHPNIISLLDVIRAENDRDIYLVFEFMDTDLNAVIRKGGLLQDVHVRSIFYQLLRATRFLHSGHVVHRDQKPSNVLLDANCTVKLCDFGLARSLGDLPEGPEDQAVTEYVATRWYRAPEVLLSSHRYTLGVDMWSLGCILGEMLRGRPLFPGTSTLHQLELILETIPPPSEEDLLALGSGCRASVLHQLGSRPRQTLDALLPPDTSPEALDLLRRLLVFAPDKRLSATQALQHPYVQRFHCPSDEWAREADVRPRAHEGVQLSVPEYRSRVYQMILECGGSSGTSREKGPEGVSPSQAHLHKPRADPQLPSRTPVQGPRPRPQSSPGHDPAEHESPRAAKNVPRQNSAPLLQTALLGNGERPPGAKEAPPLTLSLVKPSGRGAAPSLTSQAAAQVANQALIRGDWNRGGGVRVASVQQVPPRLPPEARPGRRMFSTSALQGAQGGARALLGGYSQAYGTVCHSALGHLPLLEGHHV

SMILES | observed | method | concentration | remaining binding [%]
O=C(O)c1cc(-c2ccc(C3CCNCC3)cc2)c2ccc(-c3ccc(C(F)(F)F)cc3)cc2c1 | cell-free assay | competition with immobilised ligand | 1 µM | 100
O=C(NCCCN1CCOCC1)c1ccc(Nc2nccc(-c3cc4ccccc4s3)n2)cc1 | binding | competition with immobilised ligand | 1 µM | 10
CCS(=O)(=O)c1cc2cc(C[C@](O)(CC(C)(C)c3ccc(F)cc3C(N)=O)C(F)(F)F)[nH]c2cn1 | cell-free assay | competition with immobilised ligand | 1 µM | 100
CN(c1nccc(-c2cnn3ncccc23)n1)C1CC1 | binding |  | 1 µM | 85
COc1ncc2cc3ccccc3nc2c1C#N | cell-free assay | competition with immobilised ligand | 5 µM | 91
Cc1noc([C@H]2C[C@@H](c3ccc(C(F)(F)F)cc3)CN(C(=O)N3CCS(=O)(=O)C3)C2)n1 | cell-free assay | competition with immobilised ligand | 1 µM | 100
CN(C)c1nccc(-c2cnc3ncccn23)n1 | binding |  | 1 µM | 50
C[C@@H](c1ccc(-n2cnc3c(N)ncnc32)cc1)N1CCc2nn(C)c(Cc3ccccc3)c2C1=O | binding | competition with immobilised ligand | 0.1 µM | 88
O=C(c1ccc(Nc2ncc(Cl)c(-c3cc4ccccc4s3)n2)cc1)N1CCC(N2CCCC2)CC1 | binding | competition with immobilised ligand | 1 µM | 5.4
O=C(Nc1c[nH]nc1C(=O)NC1CCNCC1)c1cc(F)cc(F)c1 | binding | competition with immobilised ligand | 1 µM | 75
CSc1cccnc1N1CCN(Cc2nc3ccccc3[nH]2)CC1 | cell-free assay | competition with immobilised ligand | 1 µM | 82
O=C(c1ccc(Nc2nccc(-c3cc4ccccc4s3)n2)cc1)N1CCC(N2CCCC2)CC1 | binding | competition with immobilised ligand | 1 µM | 49
CC1CCCN1c1nccc(-c2cnn3ncccc23)n1 (stereo not shown) | binding |  | 1 µM | 100
O=S(=O)(NC1CCC(c2cc(F)ccc2F)(S(=O)(=O)c2ccc(Cl)cc2)CC1)C(F)(F)F (stereo not shown) | cell-free assay | competition with immobilised ligand | 1 µM | 94
C=CC(=O)N1CCC(C(=O)NCC(=O)N2CCN(c3nc(-c4cnc(N)nc4C(F)F)nc(N4CCOCC4)n3)CC2)CC1 | binding | competition with immobilised ligand | 1 µM | 97
Nc1ncc2c(n1)-c1c([nH]c3ccc(C#CC4CC4)cc13)CCCC2 | binding | competition with immobilised ligand | 1 µM | 100
COc1ccnn2ncc(-c3ccnc(N(C)C)n3)c12 | binding |  | 1 µM | 91
CN([C@@H]1CCc2c(CC(=O)O)c3ccccc3n2C1)S(=O)(=O)c1ccc(F)cc1 | cell-free assay | competition with immobilised ligand | 1 µM | 100
N[C@@H]1CCN(c2nccc(-c3cnn4ncccc34)n2)C1 | binding |  | 1 µM | 97
CNC(=O)[C@@H]1CC[C@@H](n2c(-c3ccc4cnccc4c3)nc3ccc(C(=O)NCc4cccc(C(N)=O)c4)cc32)C1 | binding | competition with immobilised ligand | 1 µM | 95
CCCCN(CCCC)C(=O)CN1C[C@H](c2cc(OC)c3c(c2)OCO3)[C@@H](C(=O)O)[C@@H]1CC(C)(C)CCC | cell-free assay | competition with immobilised ligand | 1 µM | 100
C[C@H]1CCN(c2nccc(-c3cnn4ncccc34)n2)C1 | binding |  | 1 µM | 74
